According to ChEMBL document CHEMBL1156912, “Subtlety of the structure-affinity and structure-efficacy relationships around a nonpeptide oxytocin receptor agonist” (J Med Chem, 2010):
Calls of active or inactive are those of the source. The calls are words filed in the database; no cut-off is given here.

Columns and labels:
Vasopressin V1a receptor [1] = target: T1, Vasopressin V1a receptor (Homo sapiens, UniProt P37288); assay: Activity at human vasopressin V1a receptor expressed in CHO cells assessed as inositol phosphate accumulation at 1 uM; format: functional, cell-based
How it was run: (§1)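 Human V1a-expressing CHO cells, 80000 cells/well, exposed to ligand for 30 min at 37 °C. IP1 was measured by HTRF IP-One. EC50 (K_act) from the dose–response curve. Emax is relative to the 1 μM AVP maximum. Weak responses are reported as % of AVP maximum at 1 μM ligand.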
Target sequence in this assay (P37288 whole entry, looked up): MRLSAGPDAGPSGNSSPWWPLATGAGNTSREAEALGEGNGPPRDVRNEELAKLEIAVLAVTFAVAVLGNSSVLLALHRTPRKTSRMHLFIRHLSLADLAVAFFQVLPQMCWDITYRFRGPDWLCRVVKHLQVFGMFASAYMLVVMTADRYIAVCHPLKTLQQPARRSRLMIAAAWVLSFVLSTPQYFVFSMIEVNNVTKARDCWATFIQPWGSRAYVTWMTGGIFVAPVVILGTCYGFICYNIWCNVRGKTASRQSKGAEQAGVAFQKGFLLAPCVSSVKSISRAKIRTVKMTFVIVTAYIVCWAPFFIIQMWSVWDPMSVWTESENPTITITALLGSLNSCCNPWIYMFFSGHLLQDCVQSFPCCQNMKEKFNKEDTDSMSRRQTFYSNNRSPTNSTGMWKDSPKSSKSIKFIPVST

[2] = target: T2, Oxytocin receptor (Homo sapiens) (UniProt P30559); assay: Activity at human oxytocin receptor expressed in CHO cells assessed as inhibition of agonist-induced inositol phosphate accumulation; format: functional, cell-based
T2 sequence (whole entry): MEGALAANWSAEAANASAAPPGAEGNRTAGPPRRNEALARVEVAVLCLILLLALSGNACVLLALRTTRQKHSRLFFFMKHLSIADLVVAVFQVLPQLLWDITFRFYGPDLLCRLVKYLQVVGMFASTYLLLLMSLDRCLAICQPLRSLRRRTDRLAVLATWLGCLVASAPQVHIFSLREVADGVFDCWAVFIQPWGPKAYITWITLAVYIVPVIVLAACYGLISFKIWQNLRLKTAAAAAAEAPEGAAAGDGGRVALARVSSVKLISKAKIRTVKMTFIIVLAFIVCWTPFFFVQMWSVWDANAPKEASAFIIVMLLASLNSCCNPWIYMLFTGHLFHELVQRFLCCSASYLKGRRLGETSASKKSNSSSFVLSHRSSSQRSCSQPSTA

Oxytocin receptor [3] = target: T3, Oxytocin receptor (Homo sapiens, UniProt P30559); assay: Displacement of [3H]AVP from human oxytocin receptor expressed in CHO cells; format: cell-based
T3 sequence (P30559 whole entry): T2 sequence (whole entry)
How it was run: (§2)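 Membranes came from CHO cells stably expressing the human receptor; OT-R and V1a-R cells were treated overnight with 5 mM butyrate. Membrane protein was 10–15 μg (OT, V1a) or 5 μg (V2), incubated 30 min at 30 °C in 50 mM Tris-HCl, 5 mM MgCl2, 1 mg/mL BSA, pH 7.4, with 1–2 nM [3H]AVP and competitor 0.1 pM–100 μM. Nonspecific binding: 10 μM AVP. Filtration, then Ki via Cheng–Prusoff. Mean ± SEM of ≥3 experiments in triplicate.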

Vasopressin V2 receptor [4] = target: T4, Vasopressin V2 receptor (Homo sapiens, UniProt P30518); assay: Displacement of [3H]AVP from human vasopressin V2 receptor expressed in CHO cells; format: cell-based; how it was run: as §2
Vasopressin V1a receptor [5] = target: T1, Vasopressin V1a receptor; assay: Activity at human vasopressin V1a receptor expressed in CHO cells assessed as inhibition of agonist-induced inositol phosphate accumulation; format: functional, cell-based
How it was run: (§3)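 Human V1a receptor in stably transfected CHO cells, seeded at 80000 cells/well overnight. Cells were preincubated 10 min at 37 °C with ligand (10 fM–100 μM, ≤1% final DMSO), then challenged with 2 nM AVP for 30 min. IP1 was read by IP-One HTRF. K_inact was derived by Cheng–Prusoff-type correction using AVP K_act 1.20 nM. Fixed-concentration lines are % inhibition, n = 2.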
Target sequence in this assay (P37288 whole entry, looked up): as the sequence (P37288 whole entry, looked up) above

Vasopressin V1a receptor [6] = target: T1, Vasopressin V1a receptor; assay: Displacement of [3H]AVP from human vasopressin V1a receptor expressed in CHO cells; format: cell-based; how it was run: as §2
Target sequence in this assay (P37288 whole entry): as the sequence (P37288 whole entry, looked up) above

[7] = target: T2, Oxytocin receptor (Homo sapiens); assay: Activity at human oxytocin receptor expressed in CHO cells assessed as inositol phosphate accumulation; format: functional, cell-based
How it was run: (§4)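 Agonist mode on CHO cells stably expressing human OT receptor: 30 min at 37 °C with ligand, 10 fM–100 μM, ≤1% final DMSO. IP1 accumulation was read by IP-One HTRF, ΔF from the 665/620 ratio. K_act is the EC50 from the sigmoidal fit. Emax is % of the 1 μM OT maximal response. Single-concentration lines are % of OT maximum, n = 2. Mean of ≥3 experiments in triplicate.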

Vasopressin V2 receptor [8] = target: T4, Vasopressin V2 receptor; assay: Activity at human vasopressin V2 receptor expressed in CHO cells assessed as cAMP accumulation; format: functional, cell-based
How it was run: (§5)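 V2-R agonism in CHO cells at 1000 cells/well, stimulated 30 min at 37 °C in D-MEM containing 0.1 mM Ro-20-1724 and 1 mg/mL BSA. cAMP was read by cAMP dynamic 2 HTRF. K_act from the sigmoidal fit. Emax is % of the 0.1 μM AVP response. Single-concentration values are % of AVP maximum.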

Vasopressin V2 receptor [9] = target: T4, Vasopressin V2 receptor; assay: Activity at human vasopressin V2 receptor expressed in CHO cells assessed as inhibition of agonist-induced cAMP accumulation at 1 uM; format: functional, cell-based
Vasopressin V2 receptor [10] = target: T4, Vasopressin V2 receptor; assay: Activity at human vasopressin V2 receptor expressed in CHO cells assessed as cAMP accumulation at 1 uM; format: functional, cell-based; how it was run: as §5
[11] = target: T2, Oxytocin receptor (Homo sapiens); assay: Activity at human oxytocin receptor expressed in CHO cells assessed as inhibition of agonist-induced inositol phosphate accumulation at 1 uM; format: functional, cell-based; set-up: scale not given: the % may be the effect or the level left
[12] = target: T2, Oxytocin receptor (Homo sapiens); assay: Activity at human oxytocin receptor expressed in CHO cells assessed as inhibition of agonist-induced inositol phosphate accumulation at 10 uM; format: functional, cell-based; set-up: scale not given: the % may be the effect or the level left
Vasopressin V1a receptor [13] = target: T1, Vasopressin V1a receptor; assay: Activity at human vasopressin V1a receptor expressed in CHO cells assessed as inhibition of agonist-induced inositol phosphate accumulation at 1 uM; format: functional, cell-based; set-up: scale not given: the % may be the effect or the level left; how it was run: as §3
Target sequence in this assay (P37288 whole entry, looked up): as the sequence (P37288 whole entry, looked up) above

Vasopressin V1a receptor [14] = target: T1, Vasopressin V1a receptor; assay: Activity at human vasopressin V1a receptor expressed in CHO cells assessed as inositol phosphate accumulation; format: functional, cell-based; how it was run: as §1
Target sequence in this assay (P37288 whole entry, looked up): as the sequence (P37288 whole entry, looked up) above

Vasopressin V1a receptor [15] = target: T1, Vasopressin V1a receptor; assay: Activity at human vasopressin V1a receptor expressed in CHO cells by NFAT-luciferase gene reporter assay; format: cell-based
[16] = target: T2, Oxytocin receptor (Homo sapiens); assay: Activity at human oxytocin receptor expressed in CHO cells assessed as inositol phosphate accumulation at 1 uM; format: functional, cell-based; how it was run: as §4
Vasopressin V2 receptor [17] = target: T4, Vasopressin V2 receptor; assay: Activity at human vasopressin V2 receptor expressed in CHO cells by cAMP dynamic 2 assay
Vasopressin V2 receptor [18] = target: T4, Vasopressin V2 receptor; assay: Activity at human vasopressin V2 receptor expressed in CHO cells assessed as inhibition of agonist-induced cAMP accumulation; format: functional, cell-based
Oxytocin receptor [19] = target: T3, Oxytocin receptor; assay: Activity at human oxytocin receptor expressed in CHO cells by NFAT-luciferase gene reporter assay; format: cell-based
Vasopressin V2 receptor [20] = target: T4, Vasopressin V2 receptor; assay: Activity at human vasopressin V2 receptor expressed in CHO cells assessed as cAMP accumulation at 10 uM; format: functional, cell-based; how it was run: as §5
Vasopressin V1a receptor [21] = target: T1, Vasopressin V1a receptor; assay: Activity at human vasopressin V1a receptor expressed in CHO cells assessed as inhibition of agonist-induced inositol phosphate accumulation at 100 uM; format: functional, cell-based; set-up: scale not given: the % may be the effect or the level left; how it was run: as §3
Target sequence in this assay (P37288 whole entry, looked up): as the sequence (P37288 whole entry, looked up) above

Vasopressin V2 receptor [22] = target: T4, Vasopressin V2 receptor; assay: Activity at human vasopressin V2 receptor expressed in CHO cells assessed as inhibition of agonist-induced cAMP accumulation at 100 uM; format: functional, cell-based; set-up: scale not given: the % may be the effect or the level left
Vasopressin V2 receptor [23] = target: T4, Vasopressin V2 receptor; assay: Activity at human vasopressin V2 receptor expressed in CHO cells assessed as inhibition of agonist-induced cAMP accumulation at 10 uM; format: functional, cell-based; set-up: Activity: scale not given: the % may be the effect or the level left
Vasopressin V2 receptor [24] = target: T4, Vasopressin V2 receptor; assay: Activity at human vasopressin V2 receptor expressed in CHO cells assessed as cAMP accumulation up to 100 uM; format: functional, cell-based; how it was run: as §5
Vasopressin V1a receptor [25] = target: T1, Vasopressin V1a receptor; assay: Activity at human vasopressin V1a receptor expressed in CHO cells assessed as inositol phosphate accumulation up to 100 uM; format: functional, cell-based; how it was run: as §1
Target sequence in this assay (P37288 whole entry, looked up): as the sequence (P37288 whole entry, looked up) above

Vasopressin V1a receptor [26] = target: T1, Vasopressin V1a receptor; assay: Activity at human vasopressin V1a receptor expressed in CHO cells assessed as inhibition of agonist-induced inositol phosphate accumulation at 10 uM; format: functional, cell-based; set-up: scale not given: the % may be the effect or the level left; how it was run: as §3

T4 sequence (P30518 whole entry): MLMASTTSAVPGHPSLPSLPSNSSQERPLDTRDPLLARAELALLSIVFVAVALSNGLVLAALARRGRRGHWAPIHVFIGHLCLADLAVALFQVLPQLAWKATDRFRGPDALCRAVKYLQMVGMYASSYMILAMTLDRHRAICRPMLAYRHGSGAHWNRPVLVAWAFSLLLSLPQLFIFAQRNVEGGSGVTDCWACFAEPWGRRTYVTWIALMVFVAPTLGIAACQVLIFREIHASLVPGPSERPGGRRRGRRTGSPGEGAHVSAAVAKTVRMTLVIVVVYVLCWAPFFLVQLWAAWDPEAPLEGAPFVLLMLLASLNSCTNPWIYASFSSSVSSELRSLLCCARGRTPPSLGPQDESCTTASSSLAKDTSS

| Compound | Activity (Vasopressin V1a receptor [1]) | Ki (Oxytocin receptor [3]; read-out: Ki) | Ki (Vasopressin V2 receptor [4]; read-out: Ki) | Kinact (Vasopressin V1a receptor [5]) | Ki (Vasopressin V1a receptor [6]; read-out: Ki) | Emax (Vasopressin V2 receptor [10]) | Activity [11] | Activity [12] | further results |
| --- | --- | --- | --- | --- | --- | --- | --- | --- | --- |
| Cc1ccn(-c2ccc(C(=O)N3Cc4cnn(C)c4Nc4ccccc43)c(Cl)c2)n1 | inactive | 17 nM | 29 nM | 13 nM | 27 nM | 94% |  |  | Kinact [2]: 69 nM; Activity [7]: inactive; Kact (Vasopressin V2 receptor [8]): 8.4 nM; Activity (Vasopressin V2 receptor [9]): inactive |
| Cc1cc(C(=O)N2Cc3cnn(C)c3Nc3ccccc32)ccc1CNC(=O)N1CCCC1 | inactive | > 1000 nM | > 1000 nM | 187 nM | 167 nM | 20% | 37% | inactive | Kinact (Vasopressin V2 receptor [9]): inactive |
| Cc1cc(C(=O)N2Cc3cnn(C)c3Nc3ccccc32)ccc1CNC(=O)N(C)C | inactive | > 5000 nM | > 1000 nM | 134 nM | 170 nM | 16% | 30% | inactive |  |
| CC(=O)NCc1ccc(C(=O)N2Cc3cnn(C)c3Nc3ccccc32)cc1C | inactive | > 5000 nM |  |  | > 5000 nM |  | inactive | inactive | Activity (Vasopressin V1a receptor [13]): 27% |
| Cc1cc(C(=O)N2Cc3cnn(C)c3Nc3ccccc32)ccc1CNC(=O)N1CCC[C@H]1C(=S)N1CCCN(C)CC1 |  | 147 nM | > 1000 nM | 271 nM | 330 nM | 84% | 16% |  | Activity (Vasopressin V1a receptor [14]): inactive; Activity (Vasopressin V1a receptor [15]): inactive; Kact [7]: 667 nM; Kact (Vasopressin V2 receptor [8]): 599 nM; Activity (Vasopressin V2 receptor [9]): inactive; Emax [16]: 58% |
| COc1cc(OC2CCN(C(C)=O)CC2)ccc1C(=O)N1CCC(N2C(=O)OCc3ccccc32)CC1 | inactive |  |  |  |  |  |  |  | EC50 (Vasopressin V2 receptor [17]): 37000 nM; Ki (Oxytocin receptor [3]; cho): Not Active; Ki (Vasopressin V2 receptor [4]; cho): Not Active; Kinact (Vasopressin V2 receptor [18]): inactive; EC50 (Oxytocin receptor [19]): 4.6 nM; Activity (Vasopressin V1a receptor [13]): 18%; Ki (Vasopressin V1a receptor [6]; cho): Not Active; EC50 (Vasopressin V1a receptor [15]): 3200 nM; Activity (Vasopressin V2 receptor [10]): inactive; Activity [16]: inactive |
| CN1CCCN(C(=S)[C@@H]2CCCN2C(=O)NCc2ccc(C(=O)N3Cc4cccn4Cc4ccccc43)c(Cl)c2)CC1 |  | > 5000 nM | > 5000 nM |  | > 5000 nM |  |  | 17% | Activity (Vasopressin V2 receptor [20]): 13%; Activity (Vasopressin V1a receptor [21]): 92%; Activity (Vasopressin V2 receptor [22]): 94%; Activity (Vasopressin V2 receptor [23]): 25%; Activity (Vasopressin V2 receptor [24]): inactive; Activity (Vasopressin V1a receptor [25]): inactive; Activity (Vasopressin V1a receptor [26]): 7% |
